The text below walks through data of publication PMC3946399 (Molecular pharmaceutics, 2013).

Data set [1] has as its system SERCA. In words: Evaluation of synergy in SERCA ATPase assay. Type of data set: biochemical, rabbit.
Data set [2] has as its system HL60/MX2 cells. Briefly: cells. The data set is classed as cell-based.
Data set [3] has as its system HL60/MX2 cells. Type of data set: cell-based. To be noted: ratio of IC50 in HL60 and HL60/MX2.
For data set [4], the target named is SERCA. Particulars: cited from earlier work.
Another data set deals with SERCA1a (Oryctolagus cuniculus, UniProt P04191). The data set is classed as biochemical, rabbit. To be noted: for pKATP(reg) / pKATP(cat): pCa 5.4; for pKATP(reg): control 3.30 ± 0.08; for pKATP(cat): control 4.99 ± 0.07. In short, it runs like this:
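Ca2+-dependent ATPase activity was measured in light SR vesicles from fast-twitch skeletal muscle of New Zealand white rabbits, using an NADH-linked coupled assay. Buffer was 5 mM MgCl2, 100 mM KCl, 1 mM EGTA (free Ca2+ set by EGTA buffering), 0.4 mM NADH, 10 IU/mL LDH, 10 IU/mL PK, 7 ug/mL A23187, 50 mM MOPS pH 7.0. Compounds were added in 1% DMSO final. Runs were at 37 °C in duplicate or triplicate, and rates were taken from A340 decay.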

Where [5] appears, read: in combination with (−)-CXL017 at fixed molar ratio, CI<0.9 synergy.

Structures are written as SMILES. Like-named read-outs stand apart in the source and are kept apart here.

SERCA1a, sequence (P04191 1-994 isoform P04191-2): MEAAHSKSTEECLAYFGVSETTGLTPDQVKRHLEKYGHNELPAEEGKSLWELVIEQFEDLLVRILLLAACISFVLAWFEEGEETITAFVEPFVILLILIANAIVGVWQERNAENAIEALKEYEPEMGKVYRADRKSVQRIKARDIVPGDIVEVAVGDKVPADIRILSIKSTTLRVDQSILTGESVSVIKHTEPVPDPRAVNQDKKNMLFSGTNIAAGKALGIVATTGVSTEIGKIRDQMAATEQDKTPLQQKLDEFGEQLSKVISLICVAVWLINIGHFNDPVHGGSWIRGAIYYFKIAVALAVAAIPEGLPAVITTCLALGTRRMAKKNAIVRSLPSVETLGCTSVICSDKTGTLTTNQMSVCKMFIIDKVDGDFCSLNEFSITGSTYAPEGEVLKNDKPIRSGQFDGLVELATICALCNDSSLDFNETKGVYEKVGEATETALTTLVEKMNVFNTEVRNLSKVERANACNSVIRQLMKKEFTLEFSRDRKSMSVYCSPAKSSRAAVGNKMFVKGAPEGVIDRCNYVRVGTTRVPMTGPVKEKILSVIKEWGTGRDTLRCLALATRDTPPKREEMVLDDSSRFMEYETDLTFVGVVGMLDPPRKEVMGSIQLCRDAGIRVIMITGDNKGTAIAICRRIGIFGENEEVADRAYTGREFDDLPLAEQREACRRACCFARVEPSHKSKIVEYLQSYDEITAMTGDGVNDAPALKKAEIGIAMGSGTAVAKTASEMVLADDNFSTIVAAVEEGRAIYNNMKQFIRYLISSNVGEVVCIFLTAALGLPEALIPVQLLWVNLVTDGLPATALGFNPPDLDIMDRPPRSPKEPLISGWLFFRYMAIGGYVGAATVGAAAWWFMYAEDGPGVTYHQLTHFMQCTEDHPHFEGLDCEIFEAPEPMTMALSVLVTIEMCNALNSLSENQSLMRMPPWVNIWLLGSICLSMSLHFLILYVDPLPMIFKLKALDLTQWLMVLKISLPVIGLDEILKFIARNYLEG

One may read the cell viability as a per cent measure of how many cells are alive, often set against a control. Low values mean more harm to the cells, high ones less harm to the cells. In the case of `CCOC(=O)CC1C(C(=O)OCC)=C(N)Oc2ccc(-c3cc(OC)cc(OC)c3)cc21` (single isomer, unassigned; (-)) [(−)-CXL017], the “combination index (CI)” value in the data set with SERCA [1] ((−)-CXL017 with each of the known SERCA inhibitors (TG, CPA, BHQ)) is recorded as less than 0.9. The same molecule displayed a cell viability with HL60/MX2 cells [2] (6.25 µM) of 47%.
As for `CC(C)(C)c1cc(O)c(C(C)(C)C)cc1O` [BHQ, 2,5-di-tert-butylhydroquinone], in the data set with HL60/MX2 cells [3], the “selectivity for resistant cell line (HL60/MX2 over HL60)” value (from here on “selectivity for resistant cell line”) stood at 7.7 fold. The dissociation constant result on SERCA [4] is on record as “submicromolar”. In the data set with SERCA [1] (setting [5]), the “combination index (CI)” value is 0.15–0.25.
Regarding `CC(=O)C1=C(O)[C@@H]2[C@H]3c4c[nH]c5cccc(c45)C[C@H]3C(C)(C)N2C1=O` [CPA, cyclopiazonic acid], the “selectivity for resistant cell line” value with HL60/MX2 cells [3] is on record as 17 fold. In addition, on SERCA [4], the dissociation constant entry is given as “submicromolar”. Besides, the “combination index (CI)” value in the data set on SERCA [1] (setting [5]) was 0.35–0.45.
The IC50 is the concentration that inhibits the measured activity by half. Molecule `CCOC(=O)CC1C(C(=O)OCC)=C(N)Oc2ccc(-c3cc(OC)cc(OC)c3)cc21` (stereo not shown) [CXL017, Ethyl 2-amino-6-(3,5-dimethoxyphenyl)-4-(2-ethoxy-2-oxoethyl)-4H-chromene-3-carboxylate] registered an IC50 at SERCA1a of 25 ± 1 µM. On SERCA1a (10 μM CXL017, varied ATP), the “pKATP(reg)” value is reported as 2.96 ± 0.07 and the “pKATP(cat)” value came out at 3.92 ± 0.02. For the same molecule, at SERCA1a (30 μM CXL017, varied ATP), the “pKATP(reg)” value amounted to 2.6 ± 0.1 and the “pKATP(cat)” value is recorded as 3.99 ± 0.02. The “effect on apparent Ca2+ affinity (pKCa)” value on SERCA1a (10 or 30 μM CXL017) was “no significant effect”. In addition, at SERCA1a (10 or 30 μM CXL017, varied ATP, two-site model), the “change in Vmax at catalytic and regulatory ATP sites” value is reported as “no significant change”.
What is called viability is a read-out of living cells in per cent, often relative to untreated cells. In the case of `C/C=C(/C)C(=O)O[C@H]1C(C)=C2[C@H]([C@@H]1OC(=O)CCCCCCC)[C@@](C)(OC(C)=O)C[C@H](OC(=O)CCC)[C@@]1(O)[C@H]2OC(=O)[C@@]1(C)O` [TG, thapsigargin], the “selectivity for resistant cell line” value in the data set on HL60/MX2 cells [3] was 400 fold. Further, on SERCA [4], the dissociation constant entry is recorded as “submicromolar”. The “combination index (CI)” value with SERCA [1] (setting [5]) is recorded as 0.4–0.65. In the data set with HL60/MX2 cells [2] (Homo sapiens, HL60/MX2, read-out: cell viability), the viability at 0.009375 µM turned out to be 43%.
